# Assay results gathered from unrelated publications.
# Target: Death-associated protein kinase 2 (DAPK2, Homo sapiens, UniProt Q9UIK4)
Structure (SMILES),test,setting,remaining binding [%]
CN(C)c1nccc(-c2cnn3ncccc23)n1,binding,1 µM,90
COc1cccc(CNC(=O)c2nc3scc(COCc4ccc(C(=O)O)cc4)c3c(=O)[nH]2)c1,"cell-free assay, competition with immobilised ligand",1 µM,83.1
COc1ccnn2ncc(-c3ccnc(N(C)C)n3)c12,binding,1 µM,91
C[C@H](NC(=O)c1cnc2n1[C@](C)(Cc1ccc(C#N)cc1)C(=O)N2c1cc(Cl)c(F)c(Cl)c1)C(=O)NC1(c2ccccn2)CC1,"cell-free assay, competition with immobilised ligand",1 µM,100
C[C@H]1CCN(c2nccc(-c3cnn4ncccc34)n2)C1,binding,1 µM,72
O=C(NCC1CCOCC1)c1n[nH]cc1NC(=O)c1c(F)cccc1F,"binding, competition with immobilised ligand",1 µM,95
F[C@@H]1CCN(c2nccc(-c3cnn4ncccc34)n2)C1,binding,1 µM,100
CC(=O)C1=C(C)N(c2cccc(C(F)(F)F)c2)C(=O)N[C@@H]1c1ccc(C#N)nc1,"cell-free assay, competition with immobilised ligand",1 µM,79.2
CN(C)c1nccc(-c2cnc3ncccn23)n1,binding,1 µM,89
CNC(=O)[C@@H]1CC[C@@H](n2c(-c3ccc4cnccc4c3)nc3ccc(C(=O)NCc4cccc(C(N)=O)c4)cc32)C1,"binding, competition with immobilised ligand",1 µM,100
CN(C)c1ncc(F)c(-c2cnn3ncccc23)n1,binding,1 µM,69
O=C(c1ccc(Nc2ncc(Cl)c(-c3ccc(Cl)s3)n2)cc1)N1CCC(N2CCCC2)CC1,"binding, competition with immobilised ligand",1 µM,29
C=CC(=O)N1CCC(C(=O)NCC(=O)N2CCN(c3nc(-c4cnc(N)nc4C(F)F)nc(N4CCOCC4)n3)CC2)CC1,"binding, competition with immobilised ligand",1 µM,95
O=C(NCCCN1CCOCC1)c1ccc(Nc2ncc(Cl)c(-c3ccc(Cl)s3)n2)cc1,"binding, competition with immobilised ligand",1 µM,38
CCS(=O)(=O)c1cc2cc(C[C@](O)(CC(C)(C)c3ccc(F)cc3C(N)=O)C(F)(F)F)[nH]c2cn1,"cell-free assay, competition with immobilised ligand",1 µM,90
CC1CCCN1c1nccc(-c2cnn3ncccc23)n1 (stereo not shown),binding,1 µM,86
Nc1ncc2c(n1)-c1c([nH]c3ccc(C#CC4CC4)cc13)CCCC2,"binding, competition with immobilised ligand",1 µM,100
COc1cnc(Nc2cccc(S(N)(=O)=O)c2)nc1N1CCN(c2ccccc2)CC1,"binding, competition with immobilised ligand",1 µM,78
CN(C)C(=O)Cn1cc(-c2nc(C3(c4ccc(-c5cnc(N)nc5)cc4)CC3)no2)cn1,"cell-free assay, competition with immobilised ligand",1 µM,86
O=C(c1ccc(Nc2nccc(-c3cc4ccccc4s3)n2)cc1)N1CCC(N2CCCC2)CC1,"binding, competition with immobilised ligand",1 µM,19
CCN1CCN(Cc2ccc(C(=O)Nc3ccc(C)c(Oc4ccc5c(c4)CC(=O)N5)c3)cc2C(F)(F)F)CC1,"binding, competition with immobilised ligand",1 µM,100
CS(=O)(=O)N1CCCC(NC(=O)[C@H](CCC2CCCCC2)NC(=O)c2ccc(CNc3ncnc4c3nnn4-c3ccccc3)cc2)C1 (stereo partly shown),"cell-free assay, competition with immobilised ligand",0.1 µM,90
